Measurements as given in ChEMBL document CHEMBL1142666, “Novel [2',5'-bis-O-(tert-butyldimethylsilyl)-beta-D-ribofuranosyl]- 3'-spiro-5''-(4''-amino-1'',2''-oxathiole-2'',2" -dioxide) derivatives with anti-HIV-1 and anti-human-cytomegalovirus activity” (J Med Chem, 2005).

System: MT4
Experiment: Cytostatic concentration required to inhibit MT-4 cell proliferation
Format: functional
Settings: Homo sapiens
How it was run: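 Mock-infected MT-4 cells (3 × 10^5/mL) incubated with compound dilutions for 5 days. Viable cells counted by trypan blue exclusion. CC50 = concentration reducing viable MT-4 cell number by 50%.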

Cc1cn([C@@H]2O[C@H](CO[Si](C)(C)C(C)(C)C)[C@@]3(OS(=O)(=O)C=C3NCCC(N)=O)[C@H]2O[Si](C)(C)C(C)(C)C)c(=O)n(C)c1=O and COC(=O)NC1=CS(=O)(=O)O[C@@]12[C@@H](CO[Si](C)(C)C(C)(C)C)O[C@@H](n1cc(C)c(=O)n(C)c1=O)[C@@H]2O[Si](C)(C)C(C)(C)C are within 1.5-fold of each other in CC50: 20 µM for the first, 29.9 µM for the second.

First: COC(=O)CC(=O)NC1=CS(=O)(=O)O[C@@]12[C@@H](CO[Si](C)(C)C(C)(C)C)O[C@@H](n1cc(C)c(=O)n(C)c1=O)[C@@H]2O[Si](C)(C)C(C)(C)C
Second: Cc1cn([C@@H]2O[C@@H]3COC(=O)[C@]3(OS(C)(=O)=O)[C@H]2O)c(=O)[nH]c1=O
The CC50 of the first is lower: 11.9 µM for the first, at least 250 µM for the second.

System: CCRF-CEM
Experiment: Effective concentration required to inhibit HIV-2 ROD in CEM cell culture
Format: functional, cell-based
Settings: Homo sapiens
How it was run: (§1)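 CEM cells (4 × 10^5/mL) infected at ~100 CCID50/mL and mixed with compound dilutions. Giant cell formation scored microscopically at day 4. EC50 = concentration inhibiting virus-induced cytopathicity by 50%.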

Cc1cn([C@@H]2O[C@H](CO[Si](C)(C)C(C)(C)C)[C@@]3(OS(=O)(=O)C=C3NCCC(N)=O)[C@H]2O[Si](C)(C)C(C)(C)C)c(=O)n(C)c1=O and COC(=O)NC1=CS(=O)(=O)O[C@@]12[C@@H](CO[Si](C)(C)C(C)(C)C)O[C@@H](n1cc(C)c(=O)n(C)c1=O)[C@@H]2O[Si](C)(C)C(C)(C)C cannot be ordered by EC50: over 10 µM for the first, over 20 µM for the second.

COC(=O)CC(=O)NC1=CS(=O)(=O)O[C@@]12[C@@H](CO[Si](C)(C)C(C)(C)C)O[C@@H](n1cc(C)c(=O)n(C)c1=O)[C@@H]2O[Si](C)(C)C(C)(C)C and Cc1cn([C@@H]2O[C@@H]3COC(=O)[C@]3(OS(C)(=O)=O)[C@H]2O)c(=O)[nH]c1=O cannot be ordered by EC50: over 25 µM for the first, over 50 µM for the second.

System: HEL
Experiment: Minimal cytotoxic concentration required to cause microscopically visible alteration of cell morphology in HEL Cells
Format: functional
Settings: Homo sapiens
How it was run: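 Uninfected HEL cells exposed to compound. Minimum cytotoxic concentration is the lowest level giving a microscopically detectable change in cell morphology.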

Cc1cn([C@@H]2O[C@H](CO[Si](C)(C)C(C)(C)C)[C@@]3(OS(=O)(=O)C=C3NCCC(N)=O)[C@H]2O[Si](C)(C)C(C)(C)C)c(=O)n(C)c1=O and COC(=O)NC1=CS(=O)(=O)O[C@@]12[C@@H](CO[Si](C)(C)C(C)(C)C)O[C@@H](n1cc(C)c(=O)n(C)c1=O)[C@@H]2O[Si](C)(C)C(C)(C)C cannot be ordered by MCC: at least 80 µM for the first, at least 50 µM for the second.

COC(=O)CC(=O)NC1=CS(=O)(=O)O[C@@]12[C@@H](CO[Si](C)(C)C(C)(C)C)O[C@@H](n1cc(C)c(=O)n(C)c1=O)[C@@H]2O[Si](C)(C)C(C)(C)C and Cc1cn([C@@H]2O[C@@H]3COC(=O)[C@]3(OS(C)(=O)=O)[C@H]2O)c(=O)[nH]c1=O cannot be ordered by MCC: 400 µM for the first, at least 400 µM for the second.

System: CCRF-CEM
Experiment: Effective concentration required to inhibit HIV-1 IIIB in CEM cell culture
Format: functional, cell-based
Settings: Homo sapiens
How it was run: as §1

Going from Cc1cn([C@@H]2O[C@H](CO[Si](C)(C)C(C)(C)C)[C@@]3(OS(=O)(=O)C=C3NCCC(N)=O)[C@H]2O[Si](C)(C)C(C)(C)C)c(=O)n(C)c1=O to COC(=O)NC1=CS(=O)(=O)O[C@@]12[C@@H](CO[Si](C)(C)C(C)(C)C)O[C@@H](n1cc(C)c(=O)n(C)c1=O)[C@@H]2O[Si](C)(C)C(C)(C)C, the EC50 rises from 5 µM to over 20 µM. The first is the more potent here.

COC(=O)CC(=O)NC1=CS(=O)(=O)O[C@@]12[C@@H](CO[Si](C)(C)C(C)(C)C)O[C@@H](n1cc(C)c(=O)n(C)c1=O)[C@@H]2O[Si](C)(C)C(C)(C)C and Cc1cn([C@@H]2O[C@@H]3COC(=O)[C@]3(OS(C)(=O)=O)[C@H]2O)c(=O)[nH]c1=O cannot be ordered by EC50: at least 5 µM for the first, over 50 µM for the second.

System: HEL
Experiment: Cytostatic concentration required to inhibit HEL cell proliferation
Format: functional
Settings: Homo sapiens
How it was run: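 HEL fibroblasts seeded at 5 × 10^3 cells/well and grown 24 h, then given compound in duplicate. After 3 days at 37 °C in 5% CO2, cell number read on a Coulter counter. CC50 = concentration reducing cell growth by 50%.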

First: Cc1cn([C@@H]2O[C@H](CO[Si](C)(C)C(C)(C)C)[C@@]3(OS(=O)(=O)C=C3NCCC(N)=O)[C@H]2O[Si](C)(C)C(C)(C)C)c(=O)n(C)c1=O
Second: COC(=O)NC1=CS(=O)(=O)O[C@@]12[C@@H](CO[Si](C)(C)C(C)(C)C)O[C@@H](n1cc(C)c(=O)n(C)c1=O)[C@@H]2O[Si](C)(C)C(C)(C)C
The CC50 of the first is lower: 14.8 µM for the first, over 200 µM for the second.

COC(=O)CC(=O)NC1=CS(=O)(=O)O[C@@]12[C@@H](CO[Si](C)(C)C(C)(C)C)O[C@@H](n1cc(C)c(=O)n(C)c1=O)[C@@H]2O[Si](C)(C)C(C)(C)C and Cc1cn([C@@H]2O[C@@H]3COC(=O)[C@]3(OS(C)(=O)=O)[C@H]2O)c(=O)[nH]c1=O are within 1.5-fold of each other in CC50: 29 µM for the first, 36 µM for the second.

System: CCRF-CEM
Experiment: Cytostatic concentration required to inhibit CEM cell proliferation
Format: functional
Settings: Homo sapiens
How it was run: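 CEM cells, mock-infected, grown with serial compound dilutions for 4 days. CC50 taken as the concentration that inhibits CEM cell proliferation by 50%.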

COC(=O)CC(=O)NC1=CS(=O)(=O)O[C@@]12[C@@H](CO[Si](C)(C)C(C)(C)C)O[C@@H](n1cc(C)c(=O)n(C)c1=O)[C@@H]2O[Si](C)(C)C(C)(C)C and COC(=O)NC1=CS(=O)(=O)O[C@@]12[C@@H](CO[Si](C)(C)C(C)(C)C)O[C@@H](n1cc(C)c(=O)n(C)c1=O)[C@@H]2O[Si](C)(C)C(C)(C)C are within 1.5-fold of each other in CC50: 29.7 µM for the first, 30.7 µM for the second.

Cc1cn([C@@H]2O[C@@H]3COC(=O)[C@]3(OS(C)(=O)=O)[C@H]2O)c(=O)[nH]c1=O showed a CC50 of 160 µM.

System: MT4
Experiment: Effective concentration required to inhibit HIV-1 IIIB in MT-4 cell culture
Format: functional, cell-based
Settings: Homo sapiens
How it was run: (§2)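 MT-4 cells (3 × 10^5/mL) infected at ~100 CCID50/mL and mixed with compound dilutions. Cytopathicity read by trypan blue exclusion at day 5. EC50 = concentration giving 50% protection against virus-induced loss of viability.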

Cc1cn([C@@H]2O[C@H](CO[Si](C)(C)C(C)(C)C)[C@@]3(OS(=O)(=O)C=C3NCCC(N)=O)[C@H]2O[Si](C)(C)C(C)(C)C)c(=O)n(C)c1=O and COC(=O)NC1=CS(=O)(=O)O[C@@]12[C@@H](CO[Si](C)(C)C(C)(C)C)O[C@@H](n1cc(C)c(=O)n(C)c1=O)[C@@H]2O[Si](C)(C)C(C)(C)C cannot be ordered by EC50: over 10 µM for the first, over 20 µM for the second.

Compared with COC(=O)CC(=O)NC1=CS(=O)(=O)O[C@@]12[C@@H](CO[Si](C)(C)C(C)(C)C)O[C@@H](n1cc(C)c(=O)n(C)c1=O)[C@@H]2O[Si](C)(C)C(C)(C)C, Cc1cn([C@@H]2O[C@@H]3COC(=O)[C@]3(OS(C)(=O)=O)[C@H]2O)c(=O)[nH]c1=O is higher in EC50: 19.5 µM for the first, over 50 µM for the second.

System: MT4
Experiment: Effective concentration required to inhibit HIV-2 ROD in MT-4 cell culture
Format: functional, cell-based
Settings: Homo sapiens
How it was run: as §2

Cc1cn([C@@H]2O[C@H](CO[Si](C)(C)C(C)(C)C)[C@@]3(OS(=O)(=O)C=C3NCCC(N)=O)[C@H]2O[Si](C)(C)C(C)(C)C)c(=O)n(C)c1=O and COC(=O)NC1=CS(=O)(=O)O[C@@]12[C@@H](CO[Si](C)(C)C(C)(C)C)O[C@@H](n1cc(C)c(=O)n(C)c1=O)[C@@H]2O[Si](C)(C)C(C)(C)C cannot be ordered by EC50: over 10 µM for the first, over 20 µM for the second.

COC(=O)CC(=O)NC1=CS(=O)(=O)O[C@@]12[C@@H](CO[Si](C)(C)C(C)(C)C)O[C@@H](n1cc(C)c(=O)n(C)c1=O)[C@@H]2O[Si](C)(C)C(C)(C)C and Cc1cn([C@@H]2O[C@@H]3COC(=O)[C@]3(OS(C)(=O)=O)[C@H]2O)c(=O)[nH]c1=O cannot be ordered by EC50: over 5 µM for the first, over 250 µM for the second.

System: CCRF-CEM
Experiment: Cytostatic concentration of the cell proliferation
Format: functional
Settings: Homo sapiens

Cc1cn([C@@H]2O[C@H](CO[Si](C)(C)C(C)(C)C)[C@@]3(OS(=O)(=O)C=C3NCCC(N)=O)[C@H]2O[Si](C)(C)C(C)(C)C)c(=O)n(C)c1=O showed a CC50 of 21 µM.

System: HEL
Experiment: Effective concentration required to inhibit HCMV Davis in HEL Cells
Format: functional, cell-based
Settings: Homo sapiens
How it was run: (§3)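 Confluent HEL cells infected with HCMV at 100 PFU/well. After 1-2 h, residual virus removed and MEM with 2% inactivated FCS added, with compound in duplicate at 5-fold dilution steps. After 7 days at 37 °C in 5% CO2, cells fixed with ethanol and Giemsa-stained; plaques or CPE scored microscopically. IC50 interpolated graphically; mean of two independent experiments.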

Cc1cn([C@@H]2O[C@H](CO[Si](C)(C)C(C)(C)C)[C@@]3(OS(=O)(=O)C=C3NCCC(N)=O)[C@H]2O[Si](C)(C)C(C)(C)C)c(=O)n(C)c1=O and COC(=O)NC1=CS(=O)(=O)O[C@@]12[C@@H](CO[Si](C)(C)C(C)(C)C)O[C@@H](n1cc(C)c(=O)n(C)c1=O)[C@@H]2O[Si](C)(C)C(C)(C)C are within 1.5-fold of each other in EC50: 29 µM for the first, 25 µM for the second.

First: COC(=O)CC(=O)NC1=CS(=O)(=O)O[C@@]12[C@@H](CO[Si](C)(C)C(C)(C)C)O[C@@H](n1cc(C)c(=O)n(C)c1=O)[C@@H]2O[Si](C)(C)C(C)(C)C
Second: Cc1cn([C@@H]2O[C@@H]3COC(=O)[C@]3(OS(C)(=O)=O)[C@H]2O)c(=O)[nH]c1=O
The EC50 of the first is 16-fold lower: 10 µM for the first, 164 µM for the second.

System: HEL
Experiment: Effective concentration required to inhibit HCMV AD-169 in HEL Cells
Format: functional, cell-based
Settings: Homo sapiens
How it was run: as §3

Cc1cn([C@@H]2O[C@H](CO[Si](C)(C)C(C)(C)C)[C@@]3(OS(=O)(=O)C=C3NCCC(N)=O)[C@H]2O[Si](C)(C)C(C)(C)C)c(=O)n(C)c1=O and COC(=O)NC1=CS(=O)(=O)O[C@@]12[C@@H](CO[Si](C)(C)C(C)(C)C)O[C@@H](n1cc(C)c(=O)n(C)c1=O)[C@@H]2O[Si](C)(C)C(C)(C)C cannot be ordered by EC50: over 16 µM for the first, at least 20 µM for the second.

First: COC(=O)CC(=O)NC1=CS(=O)(=O)O[C@@]12[C@@H](CO[Si](C)(C)C(C)(C)C)O[C@@H](n1cc(C)c(=O)n(C)c1=O)[C@@H]2O[Si](C)(C)C(C)(C)C
Second: Cc1cn([C@@H]2O[C@@H]3COC(=O)[C@]3(OS(C)(=O)=O)[C@H]2O)c(=O)[nH]c1=O
The EC50 of the first is 20-fold lower: 9 µM for the first, 179 µM for the second. The first is the more potent here.
